Experimental data reported in ChEMBL document CHEMBL1125626, “Synthesis and structure-activity relationship of new cephalosporins with amino heterocycles at C-7. Dependence of the antibacterial spectrum and beta-lactamase stability on the pKa of the C-7 heterocycle” (1991).
Converted amounts (≈) assume the structure as drawn.

Experiments:
[1] = system: Escherichia coli; assay: Minimum inhibitory concentration against Escherichia coli A8 (inoculum, 10e5 cfu per spot); type: functional
How it was run: (§1)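 MIC in µg/mL, determined in Jewell and Permain growth medium with spot inoculation at 10^5 cfu per spot.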

[2] = system: Proteus mirabilis; assay: Minimum inhibitory concentration against Proteus mirabilis A18 (inoculum, 10e5 cfu per spot); type: functional; how it was run: as §1
[3] = system: Pseudomonas aeruginosa; assay: Minimum inhibitory concentration against Pseudomonas aeruginosa A21 (inoculum, 10e5 cfu per spot); type: functional; how it was run: as §1
[4] = system: Staphylococcus aureus; assay: (§2) Minimum inhibitory concentration against Staphylococcus aureus A5(inoculum, 10e5 cfu per spot); type: functional; how it was run: as §1
[5] = system: Streptococcus pyogenes; assay: Minimum inhibitory concentration against Streptococcus pyogenes (inoculum, 10e5 cfu per spot) A1; type: functional; how it was run: as §1
[6] = system: Serratia marcescens; assay: Minimum inhibitory concentration against Serratia marcescens A16 (inoculum, 10e5 cfu per spot); type: functional; how it was run: as §1
[7] = system: Enterobacter cloacae; assay: Minimum inhibitory concentration against Enterobacter cloacae A13(inoculum, 10e2 cfu per spot)
[8] = system: Enterobacter cloacae; assay: Minimum inhibitory concentration against Enterobacter cloacae A13(inoculum, 10e5 cfu per spot); type: functional; settings: in the assay text read “10e2 cfu per spot” for “10e5 cfu per spot”
[9] = as §2; type: functional; how it was run: as §1
[10] = system: Staphylococcus aureus; assay: Minimum inhibitory concentration against Staphylococcus aureus A6 (inoculum, 10e5 cfu per spot); type: functional; how it was run: as §1
[11] = system: Staphylococcus aureus; assay: as §2; type: functional; settings: in the assay text read “10e2 cfu per spot” for “10e5 cfu per spot”
[12] = system: Escherichia coli; assay: Minimum inhibitory concentration against Escherichia coli DC2 (inoculum, 10e4 cfu per spot); type: functional
How it was run: (§3)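 MIC in µg/mL, determined in Jewell and Permain growth medium with spot inoculation at 10^4 cfu per spot. P99 is described as a constitutive type I lactamase producer.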

[13] = system: Escherichia coli; assay: Minimum inhibitory concentration against Escherichia coli DCO (inoculum, 10e4 cfu per spot); type: functional; how it was run: as §3
[14] = system: Enterobacter cloacae; assay: Minimum inhibitory concentration against Enterobacter cloacae A13 (inoculum, 10e5 cfu per spot); type: functional; how it was run: as §1
[15] = system: Enterobacter cloacae; assay: Minimum inhibitory concentration against Enterobacter cloacae P99 (inoculum, 10e4 cfu per spot); type: functional; how it was run: as §3
[16] = system: Klebsiella aerogenes; assay: Minimum inhibitory concentration against Klebsiella aerogenes X5L (inoculum, 10e4 cfu per spot); type: functional; how it was run: as §3
[17] = system: Klebsiella aerogenes; assay: Minimum inhibitory concentration against Klebsiella aerogenes X6 (inoculum, 10e4 cfu per spot); type: functional; how it was run: as §3
[18] = system: Klebsiella pneumoniae; assay: Minimum inhibitory concentration against Klebsiella pneumoniae A24 (inoculum, 10e5 cfu per spot); type: functional; how it was run: as §1
[19] = system: Staphylococcus aureus; assay: Minimum inhibitory concentration against Staphylococcus aureus A4 (inoculum, 10e5 cfu per spot); type: functional; how it was run: as §1
[20] = system: Enterobacter cloacae; assay: Minimum inhibitory concentration against Enterobacter cloacae P99 (inoculum, 10e4 cfu per spot)(type I lactamase producer); type: functional; how it was run: as §3
[21] = system: Escherichia coli; assay: Minimum inhibitory concentration against Escherichia coli X4 (inoculum, 10e4 cfu per spot)
[22] = system: Proteus vulgaris; assay: Minimum inhibitory concentration against Proteus vulgaris Pv9 (inoculum, 10e5 cfu per spot)
[23] = system: Escherichia coli; assay: Minimum inhibitory concentration against Escherichia coli TEM X3 (inoculum, 10e4 cfu per spot)(TEM I type lactamase producer)
[24] = system: Proteus mirabilis; assay: Minimum inhibitory concentration against Proteus mirabilis A18(inoculum, 10e5 cfu per spot); type: functional; how it was run: as §1

Structure (SMILES) | MIC [1] | MIC [2] | MIC [3] | MIC [5] | MIC [6] | MIC [8] | MIC [10] | MIC [12] | MIC [13] | MIC [14] | MIC [15] | MIC [16] | MIC [17] | MIC [18] | MIC [19] | MIC [20] | MIC [21] | MIC [22] | MIC [23] | also measured
CC1=C(C(=O)OC(c2ccccc2)c2ccccc2)N2C(=O)[C@@H](Nc3nc4ccccc4s3)C2SC1 (some centres undefined) | > 1000 µg/mL | 1000 µg/mL (≈ 1950 µM) | > 1000 µg/mL | 40 µg/mL (≈ 77.9 µM) | > 1000 µg/mL |  |  |  |  |  |  |  |  |  |  |  |  |  |  | MIC [4]: 1 µg/mL (≈ 1.95 µM); MIC [7]: > 1000 µg/mL
CC1=C(C(=O)OC(c2ccccc2)c2ccccc2)N2C(=O)[C@@H](Nc3nc4ccccc4[nH]3)C2SC1 (some centres undefined) | 8 µg/mL (≈ 16.1 µM) | 8 µg/mL (≈ 16.1 µM) | > 1000 µg/mL | 40 µg/mL (≈ 80.5 µM) | 200 µg/mL (≈ 403 µM) | 8 µg/mL (≈ 16.1 µM) | 40 µg/mL (≈ 80.5 µM) |  |  |  |  |  |  |  |  |  |  |  |  | MIC [9]: 8 µg/mL (≈ 16.1 µM)
CC(=O)OCC1=C(C(=O)OC(c2ccccc2)c2ccccc2)N2C(=O)[C@@H](Nc3nc4ccccc4s3)C2SC1 (some centres undefined) | 200 µg/mL (≈ 350 µM) | 200 µg/mL (≈ 350 µM) | > 1000 µg/mL | 1 µg/mL (≈ 1.75 µM) | 1000 µg/mL (≈ 1750 µM) | 200 µg/mL (≈ 350 µM) | 0.5 µg/mL (≈ 0.875 µM) |  |  |  |  |  |  |  |  |  |  |  |  | MIC [11]: 0.5 µg/mL (≈ 0.875 µM)
CC(=O)OCC1=C(C(=O)OC(C)(C)C)N2C(=O)[C@@H](Nc3nc4ccc[nH]c-4n3)C2SC1 (some centres undefined) | 2 µg/mL (≈ 4.49 µM) | 32 µg/mL (≈ 71.8 µM) | > 256 µg/mL | 4 µg/mL (≈ 8.98 µM) | > 256 µg/mL |  | 2 µg/mL (≈ 4.49 µM) | 0.5 µg/mL (≈ 1.12 µM) | 0.5 µg/mL (≈ 1.12 µM) | 256 µg/mL (≈ 575 µM) | 1 µg/mL (≈ 2.24 µM) | 256 µg/mL (≈ 575 µM) | 1 µg/mL (≈ 2.24 µM) | 2 µg/mL (≈ 4.49 µM) | 64 µg/mL (≈ 144 µM) | > 256 µg/mL | 0.5 µg/mL (≈ 1.12 µM) | > 256 µg/mL | 4 µg/mL (≈ 8.98 µM) | 
CC(=O)OCC1=C(C(=O)OC(c2ccccc2)c2ccccc2)N2C(=O)[C@@H](Nc3nc4cc(C)ccc4[nH]3)C2SC1 (some centres undefined) | 2 µg/mL (≈ 3.52 µM) |  | > 256 µg/mL | 1 µg/mL (≈ 1.76 µM) | 128 µg/mL (≈ 225 µM) |  | 2 µg/mL (≈ 3.52 µM) | 0.06 µg/mL (≈ 0.106 µM) | 1 µg/mL (≈ 1.76 µM) | 256 µg/mL (≈ 450 µM) | 2 µg/mL (≈ 3.52 µM) | 128 µg/mL (≈ 225 µM) | 4 µg/mL (≈ 7.03 µM) | 4 µg/mL (≈ 7.03 µM) | 16 µg/mL (≈ 28.1 µM) | 256 µg/mL (≈ 450 µM) | 1 µg/mL (≈ 1.76 µM) | 256 µg/mL (≈ 450 µM) | 4 µg/mL (≈ 7.03 µM) | MIC [24]: 4 µg/mL (≈ 7.03 µM)
